# From ChEMBL document CHEMBL4513216, “Probing the Open Global Health Chemical Diversity Library for Multistage-Active Starting Points for Next-Generation Antimalarials” (ACS Infect Dis, 2020)
# Assay: Toxicity liver stage against HepG2, at 10uM
# Type: cell-based
# Set-up: test concentration 10 uM, cell line HepG2-A16-CD81EGFP
# Settings: human, HepG2-A16-CD81EGFP cells; read-out: INHIBITION
# Procedure, shortened: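 Uninfected HepG2-A16-CD81EGFP cells, 3 × 10^3 per well, 1536-well, plated on prespotted compound at 10 μM final, parasite-free screening media added to match infected plates; puromycin 10 μM positive, DMSO 0.5% negative; run in parallel with 48 h PbLuc assay at 37 °C, 5% CO2; viability by CellTiter-Glo luminescence, normalized to controls.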
row,SMILES,cytotoxicity at 10 µM
1,COc1ccc(CN2CC(=O)N(c3ccc(C)cc3)CC2C)cc1O (stereo not drawn),4.84%
2,CCN1Cc2ccccc2CC2(CCN(C(=O)N(C)C)CC2)C1=O,8.3%
3,Cc1ccc(CNC(=O)Nc2nnc(C)s2)cn1,-0.243%
4,O=C(c1cccc(NCc2cccc(F)c2)c1)N1CCC(O)CC1,5.84%
5,CCOc1ccc(CN2CC[C@@H]3CC[C@H](C2)N3)cc1CO,5.99%
6,CC(O)CN(C(=O)NC1CCN(CC2CCCCC2)CC1)C(C)C (stereo not drawn),7.46%
7,Cc1[nH]ccc1C(=O)N(Cc1ccc(O)cc1)CC1CC1,6.99%
8,Cn1cc(-c2ncc3c(c2C(=O)O)CCN(CC2CC2)C3)cn1,-104%
9,COCCn1cncc1Cn1cccc(C(F)(F)F)c1=O,-19.2%
10,Fc1ccc(C2(CNCC(F)F)CCOC2)cc1 (stereo not drawn),-152%
11,CC(C)c1nnc2n1CCN(C(=O)c1cc3cc(F)ccc3[nH]1)C2,3.98%
12,CCc1ccc(C2COCCN2C(=O)Nc2ccc(C#N)cc2)o1 (stereo not drawn),-0.0554%
13,CN[C@@H]1CCC[C@@H](Oc2ccccc2Oc2ccc(C)cc2)[C@@H]1O,-14.2%
14,Cc1ncncc1-c1ccnc(NC(C)C)n1,-0.279%
15,CN(C)CC1CSCCCN1C(=O)c1ccsc1 (stereo not drawn),5.09%
16,CC1=NC2(CCN(CC(C)c3ccccc3)CC2)C(=O)N1 (stereo not drawn),5.33%
17,Cc1nc(CN2C(=O)CCC23CCN(Cc2cccn2C)CC3)cs1,0.676%
18,CCOCCN1CCN(CCOC)CC1C (stereo not drawn),-4.2%
19,c1cnc(Nc2ccc(C3CCCCN3)cn2)cn1 (stereo not drawn),1.24%
20,Cc1c(C2SCC(=O)Nc3c2c(O)nn3C2CCCC2)cnn1C (stereo not drawn),1.58%
21,CC(C)N1CCCC2(CCN(Cc3noc(C4CCCC4)n3)C2)C1=O (stereo not drawn),2.24%
22,CC(C)CCN(C)C(=O)c1nc(S(C)(=O)=O)n2ccccc12,-9.91%
23,CCOCC(=O)NCCC(O)c1ccoc1 (stereo not drawn),-4.59%

row,SMILES,cytotoxicity at 10 µM
1,CSCC[C@H](N)C(=O)NCc1cc2n(n1)CCCN(C(=O)C1CCC1)C2,-12.9%
2,CCc1nc(CN2CCOC(Cn3nc(C)cc3C)C2)no1 (stereo not drawn),4.36%
3,Cc1ncc2c(n1)CN(C=C1NN=C(c3occc3C)O1)CC2,-2.7%
4,CCOc1ccc(C(=O)Nc2ccn(CC)n2)cc1,3.16%
5,COc1c(Cl)cccc1NCc1csc(C)n1,-10.1%
6,Cc1cc(C)cc(C(=O)N2CCCC3(CCCC(=O)N3C)C2)c1 (stereo not drawn),5.06%
7,CCC(C)NC(=O)c1cncc(Br)c1 (stereo not drawn),1.24%
8,Cc1nnc(CNC(C)c2cc(C)c(F)c(C)c2)s1 (stereo not drawn),-3.7%
9,CC(C)CN1CCS(=O)(=O)[C@@H]2CCN(S(=O)(=O)c3ccccc3)CC[C@@H]21,3.62%
10,O=c1occ(CN2CCCCCC2)c(O)c1CN1CCCCCC1,-8.1%
11,CN1CCCCC1Cc1nc2c(cc1C(N)=O)CCC2 (stereo not drawn),-9.55%
12,CC(C)c1cc(C2CCCN2C(=O)CN2C(=O)CCNC2=O)no1 (stereo not drawn),18.8%
13,c1coc(CN2CCc3onc(Cn4ccnc4)c3C2)c1,7.52%
14,CC1CCN(CC(=O)N(C)CCc2noc(C3CC3)n2)C1=O (stereo not drawn),-133%
15,NC(=O)C1CCN(CC(=O)NCCn2cc(Cl)cn2)CC1,-50%
16,CC(C)c1nc(CN(C)C(=O)[C@H](N)Cc2ccc(Cl)cc2)cs1,-154%
17,COc1cccc(-n2nnc(C(=O)N3CCNC(=O)C3)c2C)c1,-10.3%
18,CC(C)(O)CNc1ccc(C#N)c(C(F)(F)F)c1,1.23%
19,CCN(CC)C(=O)C1CCCN(CC(=O)Nc2c(C)nn(CC)c2C)C1 (stereo not drawn),2.13%
20,CCN1CC2(CCC1=O)CCN(C(=O)C(O)c1cccc(Cl)c1)CC2 (stereo not drawn),0.636%
21,CC(=O)c1ccc(-c2cnn(CC(=O)Nc3ccnn3C)c2)nc1,1.99%
22,COc1ccc2cc(C(=O)N3CCCC3Cn3cc(C)cn3)[nH]c2c1 (stereo not drawn),-0.743%
23,CCN(CC1CCOC1)C(=O)c1ccccc1S(=O)(=O)CC (stereo not drawn),-2.15%

row,SMILES,cytotoxicity at 10 µM
1,CCC1=NC(SCC(=O)c2ccccc2)c2cc(CC)sc2N1 (stereo not drawn),-12.5%
2,CSC1=Nc2c(cnn2-c2ccccc2)C2=NCCCN12,8.85%
3,CN(C)CC1CSCCCN1C(=O)c1ccc(C(C)(C)C)cc1 (stereo not drawn),6.25%
4,CN1C(=O)c2ccc(C(=O)N(Cc3cnn(C)c3)C3CC3)cc2C1=O,5.68%
5,Cc1cccnc1[C@H](C)NC(=O)Cc1cc2c(cc1Cl)OCCO2,-8.26%
6,CC(Cn1ccnc1)NC(=O)N1CCN(Cc2cccs2)CC1 (stereo not drawn),-5.36%
7,CSc1ccc(C(=O)C2CCCN(C(=O)Cn3cnnn3)C2)cc1 (stereo not drawn),-1.57%
8,O=C(c1ccnc(N2CCOC(C(F)(F)F)C2)c1)N1CCOCC1 (stereo not drawn),2.52%
9,CCSc1cc(C(=O)NC2CCN(C(=O)c3ccccc3)CC2)ccn1,13.5%
10,O=C(c1cc(-c2cccs2)on1)N1CCCCC1Cn1cccn1 (stereo not drawn),-2.93%
11,Cc1cccc(CN2C[C@@H]3COC[C@]3(CNC(=O)c3cccn3C)C2)n1,-5.64%
12,CN(C1CCCCC1)S(=O)(=O)N1CCN(Cc2ccon2)CC1,6.75%
13,Cc1nc(C)n(CC2CCCCN2Cc2nnc(C3CC3)o2)n1 (stereo not drawn),-10.7%
14,CC(C)n1cc(S(=O)(=O)N2CCCCC2)cn1,2.53%
15,CN(C)S(=O)(=O)NCC1(c2ccccc2Br)CC1,1.94%
16,CC(O)CN1CCc2onc(C(c3ccccc3)c3ccccc3)c2C1 (stereo not drawn),-1.49%
17,CCS(=O)(=O)N1CCC2(CC1)CC[C@@]1(C(=O)N(C)C)CN(C(C)=O)C[C@@H]21,6.43%
18,Cc1nc(C(C)NC(=O)NCc2nccn2CC(C)C)cs1 (stereo not drawn),-20.7%
19,O=C(NCc1cnn2cccnc12)c1cccc(CC2CCNCC2)c1,-44.5%
20,CCn1nc(C)c2ncnc(NCCN3CCOCC3)c21,8.93%
21,OCCN1CCCCC1c1cc[nH]n1 (stereo not drawn),-1.71%
22,CCCOCCN1CCN(c2ncnc3[nH]ccc23)CC1,-6.67%
23,COCC(=O)NC1CCN(c2cccc(OC(F)(F)F)c2)C1=O (stereo not drawn),-3.17%

row,SMILES,cytotoxicity at 10 µM
1,CNc1nc(CNC(=O)Nc2ccc(SC)c(F)c2)cs1,-5.75%
2,CCN(Cc1cccc2c1OCO2)C(=O)Nc1ccncc1,2.58%
3,Cn1nnnc1SCCNC(=O)c1c[nH]nc1C1CCCCC1,-0.863%
4,Cc1nn(C)c(N2CCOCC2)c1CNCc1ccccc1CO,-13.2%
5,O=C1C(N2CCN(c3ccccc3Cl)CC2)CCN1C1CCOCC1 (stereo not drawn),-0.455%
6,CCc1ncc(CN(C)C(=O)Nc2cccnc2N2CCCC2)s1,-8.43%
7,c1cncc(OC2CCN(CCn3cc4ccccc4n3)CC2)c1,1.48%
8,CCNc1ccnc(CN2CCCC2C(=O)Nc2nccs2)c1 (stereo not drawn),4.32%
9,COc1ncccc1CNC(=O)c1cnc(C)cn1,-4.69%
10,CCC(C)(C)NC(=O)CSCc1ccc(S(=O)(=O)N(C)C)o1,5.94%
11,CCC(C)Oc1cc(C(=O)Nc2nc(C)ns2)ccn1 (stereo not drawn),-1.02%
12,CSc1ccccc1C(=O)N1C[C@@H](N(C)C)[C@H](c2ccc(C)cc2)C1,-7.02%
13,Cc1n[nH]cc1CNC(=O)[C@H]1CCCCN1C(=O)OC(C)(C)C,-0.311%
14,COc1ccc(CN2CCOC[C@H](OCc3ccccc3)C2)cc1,2.79%
15,COc1ncccc1C1CC(=O)Nc2cc(NS(C)(=O)=O)ccc21 (stereo not drawn),-8.1%
16,CCn1cc(S(=O)(=O)N2CCCSc3ccccc32)cn1,9.25%
17,Cc1ccc(NC(=O)CN[C@H](C(N)=O)C(C)C)cc1F,11%
18,COc1ccc(Cl)cc1NC(=O)N(C)CC(O)COCCOC(C)C (stereo not drawn),11.3%
19,Cc1cc(N2CCC(Cc3ccccc3)CC2)nc(-c2ccncc2)n1,-2.68%
20,CCC(=O)c1ccc(OCC(=O)NC(C)c2nnc(C)[nH]2)cc1 (stereo not drawn),5.37%
21,COc1ccsc1C(=O)NC1CCN(c2cccc(F)c2)CC1,18.3%
22,O=C(O)CSc1nnc(-c2cn[nH]c2)n1-c1ccccc1Cl,-3.54%
23,COC(=O)NCC(=O)NCc1nn(-c2ccccc2)c2c1CCC2,-7.72%

row,SMILES,cytotoxicity at 10 µM
1,COCCNC(=O)[C@@]12CCO[C@@H]1CCN(Cc1ccncc1)C2,-77.3%
2,Cn1cccc1C(=O)N1CCO[C@@H]2CN(Cc3ccco3)C[C@@H]2C1,-97.3%
3,O=C(NCC1CCCO1)c1nc2c(s1)CCCN2CC1CC1 (stereo not drawn),-0.843%
4,OCC1CCC2(CC1)CN(Cc1ccsc1)Cc1ccccc1O2 (stereo not drawn),-3.78%
5,O=C(CCC1CCN(C2CCSCC2)CC1)NCC1CCCO1 (stereo not drawn),8.73%
6,O=C(CCNCC(F)(F)F)N1CCC(Nc2cccnn2)CC1,-1.5%
7,CCNC(=O)CNCc1c(C(C)C)nn(C)c1N1CCOCC1,-6.45%
8,Cn1cc(NC(=O)CNC(=O)N2CCN(c3ccccc3)CC2)cn1,0.0207%
9,COc1cc(C(=O)N2CCC(Nc3cccnc3)CC2)ccc1C,-134%
10,Cc1cc2nc(C(C)C)cc(NCC(c3ccccn3)N(C)C)n2n1 (stereo not drawn),-1.63%
11,c1cc2nccc(CC3CCCN(Cc4c[nH]cn4)CC3)c2cn1 (stereo not drawn),-5.11%
12,CCc1nnc(CN(C)Cc2nc(-c3ccccc3Cl)oc2C)o1,-7.43%
13,CCCOCC(=O)N1CCc2c(cccc2S(=O)(=O)N2CCOCC2)C1,2.71%
14,CCn1ncc2c1CCCC2NCc1ccc(OC)c(F)c1 (stereo not drawn),-6.07%
15,CN1CC2(CCN(S(=O)(=O)C3CC3)CC2)c2ccccc21,-4.35%
16,CC(Cn1ccnc1)NCc1n[nH]c2c1CCC2 (stereo not drawn),6.07%
17,Cn1cc(CC2CC(=O)N(Cc3ccccc3OC(F)F)C2=O)cn1 (stereo not drawn),2.21%
18,Cc1nc(CCCNC(=O)C2CC(=O)N(C3CC3)C2)sc1C (stereo not drawn),-12.9%
19,CC(C)CC(=O)NCCCn1cncn1,-18.9%
20,CC(C)(C)N1CC(C(=O)N2CCN(CCc3ccccc3)CC2)CC1=O (stereo not drawn),23.4%
21,Cn1cc(Cl)c(CN(Cc2ccsc2)CC2CCCO2)n1 (stereo not drawn),-3.84%
